Assay results taken from ChEMBL document CHEMBL4411328, “Synthesis and Structural/Functional Characterization of Selective M14 Metallocarboxypeptidase Inhibitors Based on Phosphinic Pseudopeptide Scaffold: Implications on the Design of Specific Optical Probes” (J Med Chem, 2019).
Active and inactive are the calls of the source. No cut-off for these calls is given here.

Key:
HeLa [1] = assay: Cytotoxicity against human HeLa cells by fluorescence confocal microscopy; assay type: cell-based
Papain (Carica papaya) = Papain (Carica papaya) (UniProt P00784); assay: Inhibition of papaya papain at 1 nM to 1 mM using L-pyroglutamyl-Lphenylalanyl-L-leucine-p-nitroanilide peptide as substrate preincubated for 45 mins measured at 30 sec intervals for 15 mins by UV/vis-spectrophotometry
How it was run: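 Papain 4.5x10-8 M, PFLNA substrate 4.0x10-4 M, buffer 100 mM phosphate pH 6.5, 100 mM KCl, 0.1 mM EDTA, 3 mM DTT, 0.05% w/v Brij-35; read at 414 nm. 45 min preincubation at 37 °C with inhibitor; initial velocities, 30-sec reads for 15 min, triplicate.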

[2] = molecular target: Prothrombin (Homo sapiens) (UniProt P00734); assay: Inhibition of human thrombin at 1 nM to 1 mM using benzoylphenyl-valyl-arginine 4-nitroanilide as substrate preincubated for 45 mins measured at 30 sec intervals for 15 mins by UV/vis-spectrophotometry
How it was run: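 hThrombin 2.0x10-8 M with 1.0x10-3 M BzFVRPNA in 100 mM Tris-HCl pH 8.0, followed at 414 nm. Enzyme and inhibitor preincubated 45 min at 37 °C; substrate then added; initial velocities every 30 sec for 15 min, in triplicate.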

[3] = Drug uptake in CPA3 expressing human HeLa cells at 1 to 5 uM treated for 6 hrs followed by cell wash and measured by DAPI-staining based fluorescence confocal microscopy; assay type: ADME
How it was run: (§1)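 HeLa cells with cytoplasmic hCPA3 expression were treated 6 h with the fluorescent probe at 1 or 5 µM, washed, then imaged by fluorescence confocal microscopy for internalization and co-localization with CPA3.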

Bos taurus = organism: Bos taurus; assay: Inhibition of bovine trypsin at 1 nM to 1 mM using Nalpha-benzoyl-L-arginine 4-nitroanilide hydrochloride as substrate preincubated for 45 mins measured at 30 sec intervals for 15 mins by UV/vis-spectrophotometry
[4] = molecular target: Carboxypeptidase N catalytic chain (Homo sapiens) (UniProt P15169); assay: Inhibition of human CPN at 1 nM to 1 mM using N-(3-[2-furyl]acryloyl)-alanyl-lysine-OH as substrate preincubated for 45 mins measured at 30 sec intervals for 15 mins by UV/vis-spectrophotometry
How it was run: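 hCPN at 2.0x10-9 M with 2.0x10-4 M FAAK substrate in 20 mM Tris-HCl pH 7.5, 100 mM NaCl, followed at 330 nm. Enzyme and inhibitor preincubated 45 min at 37 °C before substrate. Initial velocities read every 30 sec over 15 min, triplicate.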

[5] = molecular target: Mast cell carboxypeptidase A (Homo sapiens) (UniProt P15088); assay: Binding affinity to CPA3 expressing human HeLa cells assessed as compound co-localization with CPA3 at 1 to 5 uM treated for 6 hrs followed by cell wash and measured by DAPI-staining based fluorescence confocal microscopy; how it was run: as §1
Stromelysin-2 = Stromelysin-2 (Homo sapiens, UniProt P09238); assay: Inhibition of human MMP10 using fluorogenic Mca-Pro-Leu-Gly-Leu-Dpa-Ala-Arg-NH2 peptide as substrate preincubated for 45 mins measured at 30 sec intervals for 15 mins by UV/vis-spectrophotometry
How it was run: (§2)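 MMPs at nanomolar level with fluorogenic Mca-Pro-Leu-Gly-Leu-Dpa-Ala-Arg-NH2 substrate in 50 mM Tris-HCl pH 6.8, 10 mM CaCl2. Enzyme, inhibitor and buffer preincubated 45 min at 37 °C, then substrate added; initial velocities from 30-sec reads over 15 min, in triplicate.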

Collagenase 3 = Collagenase 3 (Homo sapiens, UniProt P45452); assay: Inhibition of human MMP13 using fluorogenic Mca-Pro-Leu-Gly-Leu-Dpa-Ala-Arg-NH2 peptide as substrate preincubated for 45 mins measured at 30 sec intervals for 15 mins by UV/vis-spectrophotometry; how it was run: as §2
[6] = molecular target: Mast cell carboxypeptidase A (Rattus norvegicus, UniProt P21961); assay: Inhibition of rat CPA3 using AAFP as substrate preincubated for 45 mins measured at 30 sec intervals for 15 mins by UV/vis-spectrophotometry
How it was run: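 Enzyme, inhibitor and buffer preincubated 45 min at 37 °C, then substrate added. Read at 355 nm every 30 sec for 15 min as initial velocities, in triplicate.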

[7] = molecular target: Cytosolic carboxypeptidase 1 (Homo sapiens) (UniProt Q9UPW5); assay: Inhibition of human CCP1 at 1 nM to mM using tubulin as substrate preincubated for 45 mins measured at 30 sec intervals for 15 mins by UV/vis-spectrophotometry
How it was run: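 hCCP1 or hCCP6 at 1.0x10-6 g with tubulin (12.5x10-5 g) as substrate in 20 mM Tris-HCl pH 7.5, 100 mM NaCl. Enzyme, inhibitor and buffer preincubated 45 min at 37 °C before substrate addition; run in triplicate.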

[8] = molecular target: Carboxypeptidase B2 (Homo sapiens) (UniProt Q96IY4); assay: Inhibition of human TAFI at 1 nM to 1 mM using AAFA as substrate preincubated for 45 mins measured at 30 sec intervals for 15 mins by UV/vis-spectrophotometry
How it was run: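 Absorbance at 355 nm. Preincubation 45 min at 37 °C with inhibitor before substrate addition. Initial velocities from 30-sec reads over 15 min; triplicates.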

Homo sapiens = organism: Homo sapiens; assay: Inhibition of pepsin (unknown origin) at 1 nM to 1 mM using H-Leu-Ser-p-nitro-Phe-Nle-Ala-Leu-OMe peptide as substrate preincubated for 45 mins measured at 30 sec intervals for 15 mins by UV/vis-spectrophotometry
How it was run: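 Pepsin 1.0x10-8 M with 2.0x10-4 M LSPNP substrate in 100 mM acetate pH 4.4, monitored at 310 nm. Inhibitor preincubated with enzyme 45 min at 37 °C; initial velocities over 15 min at 30-sec intervals; triplicate.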

[9] = molecular target: T1, Carboxypeptidase A1 (Homo sapiens) (UniProt P15085); assay: Inhibition of human CPA1 peptide degradation activity at 5 to 500 nM using neurotensin peptide as substrate preincubated for 2 hrs followed by substrate addition and measured up to 7 hrs by MALDI-TOF/TOF spectrometry
T1 sequence (whole entry): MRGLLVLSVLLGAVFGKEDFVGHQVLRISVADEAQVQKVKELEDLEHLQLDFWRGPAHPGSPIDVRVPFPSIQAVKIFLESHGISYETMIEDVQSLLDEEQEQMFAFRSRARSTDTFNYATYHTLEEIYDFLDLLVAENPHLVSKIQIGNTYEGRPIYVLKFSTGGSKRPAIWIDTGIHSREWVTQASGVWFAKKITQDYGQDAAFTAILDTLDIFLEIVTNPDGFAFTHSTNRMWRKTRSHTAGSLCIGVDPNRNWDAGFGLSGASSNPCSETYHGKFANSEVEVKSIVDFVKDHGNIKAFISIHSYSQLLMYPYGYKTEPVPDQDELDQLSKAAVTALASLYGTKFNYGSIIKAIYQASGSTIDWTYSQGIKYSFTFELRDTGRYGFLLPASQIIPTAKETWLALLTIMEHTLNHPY
How it was run: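 Human CPA1 (20nM) digested the model peptide neurotensin over a 0-7h time course, with no inhibitor or with inhibitor at 5 and 500nM. Samples were taken at intervals and analyzed by MALDI-TOF MS.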

HeLa [10] = assay: Cytotoxicity against human HeLa cells assessed as reduction in cell viability at 1 to 5 uM after 24 hrs by XTT assay; assay type: cell-based
How it was run: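 Cells were exposed to compound at 1 and 5 µM for 24h in culture, and viability was then read by the XTT assay.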

Sequence of Mast cell carboxypeptidase A (P21961 whole entry): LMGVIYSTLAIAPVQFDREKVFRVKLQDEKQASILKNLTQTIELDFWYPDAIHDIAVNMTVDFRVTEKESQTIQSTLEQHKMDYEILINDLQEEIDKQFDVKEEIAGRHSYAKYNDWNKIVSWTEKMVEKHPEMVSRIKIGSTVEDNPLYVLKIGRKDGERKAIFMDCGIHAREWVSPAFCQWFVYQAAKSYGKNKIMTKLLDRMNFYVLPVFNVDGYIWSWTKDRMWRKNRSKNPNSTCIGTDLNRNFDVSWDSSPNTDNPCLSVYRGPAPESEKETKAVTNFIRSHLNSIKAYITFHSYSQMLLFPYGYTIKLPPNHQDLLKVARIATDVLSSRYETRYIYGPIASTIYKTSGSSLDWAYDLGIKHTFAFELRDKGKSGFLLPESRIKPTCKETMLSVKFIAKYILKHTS
Sequence of Stromelysin-2 (P09238 whole entry): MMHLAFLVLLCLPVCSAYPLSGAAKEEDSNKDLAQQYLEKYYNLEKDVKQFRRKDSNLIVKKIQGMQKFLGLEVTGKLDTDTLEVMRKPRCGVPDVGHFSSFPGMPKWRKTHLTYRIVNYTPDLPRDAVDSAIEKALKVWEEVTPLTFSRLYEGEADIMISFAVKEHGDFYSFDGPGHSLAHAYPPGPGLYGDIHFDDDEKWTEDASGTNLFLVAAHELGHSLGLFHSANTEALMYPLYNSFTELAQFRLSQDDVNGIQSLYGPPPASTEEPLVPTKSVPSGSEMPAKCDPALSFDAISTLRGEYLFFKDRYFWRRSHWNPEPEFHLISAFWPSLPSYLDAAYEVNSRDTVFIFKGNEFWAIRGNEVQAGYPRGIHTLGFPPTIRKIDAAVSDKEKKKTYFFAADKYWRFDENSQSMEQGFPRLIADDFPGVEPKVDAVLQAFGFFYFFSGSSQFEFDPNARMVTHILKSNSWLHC
Sequence of Cytosolic carboxypeptidase 1 (Homo sapiens) (Q9UPW5 whole entry): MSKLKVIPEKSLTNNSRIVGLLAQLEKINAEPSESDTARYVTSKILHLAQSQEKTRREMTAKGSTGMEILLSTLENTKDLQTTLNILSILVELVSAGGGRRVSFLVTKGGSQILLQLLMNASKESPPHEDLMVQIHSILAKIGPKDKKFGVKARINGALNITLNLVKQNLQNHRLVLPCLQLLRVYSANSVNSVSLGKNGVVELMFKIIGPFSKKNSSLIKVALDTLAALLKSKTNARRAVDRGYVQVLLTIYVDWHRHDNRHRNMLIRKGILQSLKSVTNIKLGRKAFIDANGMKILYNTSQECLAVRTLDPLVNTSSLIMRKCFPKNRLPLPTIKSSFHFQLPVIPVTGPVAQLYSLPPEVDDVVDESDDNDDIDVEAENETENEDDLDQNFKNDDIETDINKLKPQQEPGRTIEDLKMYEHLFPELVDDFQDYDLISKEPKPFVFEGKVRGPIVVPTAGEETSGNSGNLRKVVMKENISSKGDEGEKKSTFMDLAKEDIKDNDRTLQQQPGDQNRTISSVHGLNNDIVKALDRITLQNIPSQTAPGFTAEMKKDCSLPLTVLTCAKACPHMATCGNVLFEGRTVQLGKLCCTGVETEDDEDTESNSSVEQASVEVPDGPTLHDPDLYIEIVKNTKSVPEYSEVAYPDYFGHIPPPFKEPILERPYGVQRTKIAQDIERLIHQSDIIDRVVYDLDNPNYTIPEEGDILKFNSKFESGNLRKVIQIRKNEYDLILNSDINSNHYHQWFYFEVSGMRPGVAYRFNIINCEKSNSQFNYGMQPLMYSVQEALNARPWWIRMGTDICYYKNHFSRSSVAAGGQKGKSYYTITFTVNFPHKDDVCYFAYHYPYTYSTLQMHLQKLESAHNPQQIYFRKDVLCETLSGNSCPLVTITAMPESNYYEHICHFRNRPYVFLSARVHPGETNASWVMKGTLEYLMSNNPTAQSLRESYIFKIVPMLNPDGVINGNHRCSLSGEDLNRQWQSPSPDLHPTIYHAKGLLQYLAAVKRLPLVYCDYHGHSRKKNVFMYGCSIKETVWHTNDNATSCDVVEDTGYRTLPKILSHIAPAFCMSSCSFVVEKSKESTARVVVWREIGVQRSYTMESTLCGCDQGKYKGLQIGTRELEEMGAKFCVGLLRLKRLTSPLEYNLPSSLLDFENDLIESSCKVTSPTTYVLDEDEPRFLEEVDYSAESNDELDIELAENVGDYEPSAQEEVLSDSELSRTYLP
Sequence of Carboxypeptidase B2 (Homo sapiens) (Q96IY4 whole entry): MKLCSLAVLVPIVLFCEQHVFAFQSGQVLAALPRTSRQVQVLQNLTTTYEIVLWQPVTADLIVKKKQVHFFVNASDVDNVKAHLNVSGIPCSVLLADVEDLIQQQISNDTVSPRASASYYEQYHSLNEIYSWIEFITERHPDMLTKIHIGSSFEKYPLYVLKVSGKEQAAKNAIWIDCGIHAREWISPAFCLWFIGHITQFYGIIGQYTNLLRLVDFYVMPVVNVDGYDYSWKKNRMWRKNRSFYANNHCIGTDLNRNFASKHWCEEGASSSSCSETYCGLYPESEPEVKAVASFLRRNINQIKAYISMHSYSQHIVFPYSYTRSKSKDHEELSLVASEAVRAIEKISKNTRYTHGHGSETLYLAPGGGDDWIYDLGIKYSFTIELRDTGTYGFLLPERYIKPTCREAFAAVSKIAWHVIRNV
Sequence of Mast cell carboxypeptidase A (Homo sapiens) (P15088 whole entry): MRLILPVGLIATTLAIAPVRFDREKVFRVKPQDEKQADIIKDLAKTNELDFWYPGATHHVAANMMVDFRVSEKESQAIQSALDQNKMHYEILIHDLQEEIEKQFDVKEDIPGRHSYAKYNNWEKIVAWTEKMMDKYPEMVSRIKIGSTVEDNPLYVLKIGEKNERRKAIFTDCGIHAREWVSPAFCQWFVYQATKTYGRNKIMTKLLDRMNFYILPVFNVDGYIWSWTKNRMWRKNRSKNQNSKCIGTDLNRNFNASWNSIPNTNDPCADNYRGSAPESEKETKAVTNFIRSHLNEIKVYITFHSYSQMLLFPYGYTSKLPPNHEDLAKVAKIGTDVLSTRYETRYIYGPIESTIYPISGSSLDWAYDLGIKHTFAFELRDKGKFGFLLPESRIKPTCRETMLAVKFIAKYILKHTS
Sequence of Carboxypeptidase N catalytic chain (Homo sapiens) (P15169 whole entry): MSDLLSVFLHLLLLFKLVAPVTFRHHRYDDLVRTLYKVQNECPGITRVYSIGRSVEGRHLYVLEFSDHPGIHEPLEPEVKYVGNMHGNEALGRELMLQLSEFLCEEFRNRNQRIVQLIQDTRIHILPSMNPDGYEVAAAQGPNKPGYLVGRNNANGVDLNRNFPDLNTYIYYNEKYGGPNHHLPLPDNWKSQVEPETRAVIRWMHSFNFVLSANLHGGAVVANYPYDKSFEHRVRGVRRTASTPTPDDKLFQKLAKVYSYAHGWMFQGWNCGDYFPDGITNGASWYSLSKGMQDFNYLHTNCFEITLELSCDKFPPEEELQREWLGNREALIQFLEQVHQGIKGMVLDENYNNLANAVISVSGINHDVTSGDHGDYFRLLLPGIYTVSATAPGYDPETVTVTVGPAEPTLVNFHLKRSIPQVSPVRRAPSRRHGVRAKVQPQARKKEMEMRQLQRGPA
Sequence of Papain (Carica papaya) (P00784 whole entry): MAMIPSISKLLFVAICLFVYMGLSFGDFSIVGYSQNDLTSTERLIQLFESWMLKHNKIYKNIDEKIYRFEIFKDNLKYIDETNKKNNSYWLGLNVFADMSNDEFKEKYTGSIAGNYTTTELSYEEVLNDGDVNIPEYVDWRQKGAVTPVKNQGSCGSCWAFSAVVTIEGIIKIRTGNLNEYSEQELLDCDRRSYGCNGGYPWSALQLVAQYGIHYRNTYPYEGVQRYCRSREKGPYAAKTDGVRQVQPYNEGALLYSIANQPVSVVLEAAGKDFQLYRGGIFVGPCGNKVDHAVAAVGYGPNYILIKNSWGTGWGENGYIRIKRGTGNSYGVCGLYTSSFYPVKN

| Structure (SMILES) | Activity (HeLa [1]) | inhibition (Papain (Carica papaya)) | inhibition [2] | Drug uptake [3] | inhibition (Bos taurus) | inhibition [4] | Activity [5] | Ki (Stromelysin-2) | Ki (Collagenase 3) | Ki [6] | inhibition [7] | inhibition [8] | inhibition (Homo sapiens) | inhibition [9] | Activity (HeLa [10]) |
| --- | --- | --- | --- | --- | --- | --- | --- | --- | --- | --- | --- | --- | --- | --- | --- |
| C[C@H](NC(=O)[C@H](Cc1ccc(O)cc1)NC(=O)COCCOCCNC(=O)CCOCCOCCOCCNC(=O)CCc1ccc(C(=C\C=C2\N(CCCCS(=O)(=O)O)c3ccc4c(S(=O)(=O)[O-])cc(S(=O)(=O)O)cc4c3C2(C)C)/C=C/C2=[N+](CCCCS(=O)(=O)O)c3ccc4c(S(=O)(=O)O)cc(S(=O)(=O)O)cc4c3C2(C)C)cc1)P(=O)(O)C[C@@H](CCc1ccccc1)C(=O)O | Non-Toxic | inactive | inactive | Not Active | inactive | inactive | Active | 983 nM | 562 nM | 0.017 nM | inactive | inactive | inactive |  |  |
| CC(=O)N[C@@H](Cc1ccc(O)cc1)C(=O)N[C@@H](C)P(=O)(O)C[C@@H](CCc1ccccc1)C(=O)O |  |  |  |  |  |  |  |  |  |  |  |  |  | Active | Non-Toxic |
